32 molecules from ChEMBL document CHEMBL4229344 (Eur J Med Chem, 2018) can be followed below.

In general, GI50 refers to the concentration at which growth is held to half of that of the control.

Data set [1] concerns the target Platelet-derived growth factor receptor alpha (Homo sapiens, UniProt P16234).
In data set [2] the target is Platelet-derived growth factor receptor beta (Homo sapiens, UniProt P09619). Kind of data set: Inhibition of TEL-fused PDGFRbeta (unknown origin) expressed in mouse BA/F3 cells assessed as growth inhibition after 72 hrs by CellTiter-Glo or CCK-8 assay. The format is cell-based. In a few lines:
(§1)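 Parental BaF3 or IL-3-independent TEL-kinase BaF3 lines, made by retroviral infection and puromycin selection, grown in RPMI 1640 with 10% FBS. Cells seeded at 1–3 × 10^4 cells/mL with serial compound concentrations for 72 h. Viability read by CellTiter-Glo luminescence or CCK-8 absorbance at 450/655 nm and normalised to DMSO. GI50 obtained by triplicate testing with linear regression. Selectivity is the ratio of the two GI50 values.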
Background: Cellular ATP, detected with luciferase, serves as a proxy for viable cell number.

The nature of data set [3]: Cytotoxicity against mouse BA/F3 cells after 72 hrs by CellTiter-Glo or CCK-8 assay. The format is cell-based, BaF3. In a few lines:
as §1

For data set [4], the target named is Vascular endothelial growth factor receptor 2 (Homo sapiens) (UniProt P35968).
Chain of Vascular endothelial growth factor receptor 2 (Homo sapiens) (P35968 whole entry, the tested form may be a part): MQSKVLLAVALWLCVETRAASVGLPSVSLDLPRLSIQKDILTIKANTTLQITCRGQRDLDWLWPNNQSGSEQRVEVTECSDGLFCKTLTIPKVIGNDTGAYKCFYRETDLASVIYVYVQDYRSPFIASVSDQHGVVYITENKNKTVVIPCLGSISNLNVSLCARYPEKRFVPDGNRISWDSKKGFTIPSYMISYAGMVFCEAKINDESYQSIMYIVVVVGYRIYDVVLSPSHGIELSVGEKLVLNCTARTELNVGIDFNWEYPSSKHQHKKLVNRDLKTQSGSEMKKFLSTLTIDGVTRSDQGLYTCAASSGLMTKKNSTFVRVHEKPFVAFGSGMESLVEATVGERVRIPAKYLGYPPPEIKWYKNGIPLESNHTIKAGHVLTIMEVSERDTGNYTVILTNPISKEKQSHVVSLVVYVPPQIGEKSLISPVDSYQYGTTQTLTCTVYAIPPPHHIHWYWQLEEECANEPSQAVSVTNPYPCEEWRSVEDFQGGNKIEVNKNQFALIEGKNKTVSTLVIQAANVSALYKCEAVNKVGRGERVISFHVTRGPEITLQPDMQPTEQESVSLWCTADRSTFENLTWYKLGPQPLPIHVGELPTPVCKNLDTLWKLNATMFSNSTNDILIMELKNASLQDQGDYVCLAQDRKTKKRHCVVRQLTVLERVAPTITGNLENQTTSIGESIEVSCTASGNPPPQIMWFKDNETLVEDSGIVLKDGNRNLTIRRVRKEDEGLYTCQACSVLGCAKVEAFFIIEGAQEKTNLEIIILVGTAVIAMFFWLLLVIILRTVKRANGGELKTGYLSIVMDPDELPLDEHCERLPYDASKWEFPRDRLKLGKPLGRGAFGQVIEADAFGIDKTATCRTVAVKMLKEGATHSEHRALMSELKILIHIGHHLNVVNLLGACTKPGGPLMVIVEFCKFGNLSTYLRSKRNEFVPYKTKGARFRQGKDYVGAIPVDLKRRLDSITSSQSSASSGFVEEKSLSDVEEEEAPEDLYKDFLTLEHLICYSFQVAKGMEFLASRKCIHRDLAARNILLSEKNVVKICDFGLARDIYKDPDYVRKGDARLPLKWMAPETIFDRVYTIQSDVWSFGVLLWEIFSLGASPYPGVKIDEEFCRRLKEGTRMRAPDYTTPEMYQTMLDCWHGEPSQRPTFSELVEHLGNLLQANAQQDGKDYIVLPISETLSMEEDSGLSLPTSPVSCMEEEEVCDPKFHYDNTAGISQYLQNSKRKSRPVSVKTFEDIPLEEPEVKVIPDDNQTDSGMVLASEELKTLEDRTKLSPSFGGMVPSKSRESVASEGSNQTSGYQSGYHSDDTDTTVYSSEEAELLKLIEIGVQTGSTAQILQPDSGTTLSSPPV
The target in data set [5] is Mast/stem cell growth factor receptor Kit (Homo sapiens, UniProt P10721). The data set can be described thus: Inhibition of TEL-fused c-KIT (unknown origin) expressed in mouse BA/F3 cells assessed as growth inhibition after 72 hrs by CellTiter-Glo or CCK-8 assay. In kind it is cell-based. The procedure, abridged: as §1
Chain of Mast/stem cell growth factor receptor Kit (P10721 whole entry, the tested form may be a part): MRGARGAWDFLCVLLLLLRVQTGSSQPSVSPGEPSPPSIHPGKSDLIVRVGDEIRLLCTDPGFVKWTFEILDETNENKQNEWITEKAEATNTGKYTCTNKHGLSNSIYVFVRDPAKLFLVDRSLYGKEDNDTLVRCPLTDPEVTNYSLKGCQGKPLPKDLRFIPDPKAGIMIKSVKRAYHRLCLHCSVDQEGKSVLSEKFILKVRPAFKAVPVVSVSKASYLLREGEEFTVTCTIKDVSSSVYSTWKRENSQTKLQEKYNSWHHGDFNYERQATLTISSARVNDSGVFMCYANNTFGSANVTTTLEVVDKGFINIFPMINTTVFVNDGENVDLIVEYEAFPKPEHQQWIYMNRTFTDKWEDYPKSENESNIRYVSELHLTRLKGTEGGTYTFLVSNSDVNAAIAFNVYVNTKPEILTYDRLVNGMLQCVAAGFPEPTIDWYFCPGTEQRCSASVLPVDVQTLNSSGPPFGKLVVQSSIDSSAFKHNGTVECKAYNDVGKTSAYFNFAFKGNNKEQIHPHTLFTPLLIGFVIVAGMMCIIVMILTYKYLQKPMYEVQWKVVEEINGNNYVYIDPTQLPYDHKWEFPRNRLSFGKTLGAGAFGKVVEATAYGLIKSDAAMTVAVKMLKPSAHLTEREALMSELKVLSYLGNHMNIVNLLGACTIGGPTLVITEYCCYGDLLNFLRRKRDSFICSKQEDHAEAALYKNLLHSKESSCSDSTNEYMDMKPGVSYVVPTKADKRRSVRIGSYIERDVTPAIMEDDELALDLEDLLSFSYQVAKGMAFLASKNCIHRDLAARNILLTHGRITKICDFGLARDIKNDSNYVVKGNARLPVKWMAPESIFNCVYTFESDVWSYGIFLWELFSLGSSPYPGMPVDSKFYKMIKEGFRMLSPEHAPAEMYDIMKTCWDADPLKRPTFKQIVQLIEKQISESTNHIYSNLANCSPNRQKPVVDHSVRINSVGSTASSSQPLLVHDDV
The species named for another data set is Homo sapiens. The data set can be described thus: Selectivity index, ratio of GI50 for TEL-fused PDGFRbeta (unknown origin) expressed in mouse BA/F3 cells to GI50 for TEL-fused PDGFRalpha (unknown origin) expressed in mouse BA/F3 cells. In kind it is cell-based. The procedure, abridged: as §1

Chain of Platelet-derived growth factor receptor alpha (P16234 whole entry, the tested form may be a part): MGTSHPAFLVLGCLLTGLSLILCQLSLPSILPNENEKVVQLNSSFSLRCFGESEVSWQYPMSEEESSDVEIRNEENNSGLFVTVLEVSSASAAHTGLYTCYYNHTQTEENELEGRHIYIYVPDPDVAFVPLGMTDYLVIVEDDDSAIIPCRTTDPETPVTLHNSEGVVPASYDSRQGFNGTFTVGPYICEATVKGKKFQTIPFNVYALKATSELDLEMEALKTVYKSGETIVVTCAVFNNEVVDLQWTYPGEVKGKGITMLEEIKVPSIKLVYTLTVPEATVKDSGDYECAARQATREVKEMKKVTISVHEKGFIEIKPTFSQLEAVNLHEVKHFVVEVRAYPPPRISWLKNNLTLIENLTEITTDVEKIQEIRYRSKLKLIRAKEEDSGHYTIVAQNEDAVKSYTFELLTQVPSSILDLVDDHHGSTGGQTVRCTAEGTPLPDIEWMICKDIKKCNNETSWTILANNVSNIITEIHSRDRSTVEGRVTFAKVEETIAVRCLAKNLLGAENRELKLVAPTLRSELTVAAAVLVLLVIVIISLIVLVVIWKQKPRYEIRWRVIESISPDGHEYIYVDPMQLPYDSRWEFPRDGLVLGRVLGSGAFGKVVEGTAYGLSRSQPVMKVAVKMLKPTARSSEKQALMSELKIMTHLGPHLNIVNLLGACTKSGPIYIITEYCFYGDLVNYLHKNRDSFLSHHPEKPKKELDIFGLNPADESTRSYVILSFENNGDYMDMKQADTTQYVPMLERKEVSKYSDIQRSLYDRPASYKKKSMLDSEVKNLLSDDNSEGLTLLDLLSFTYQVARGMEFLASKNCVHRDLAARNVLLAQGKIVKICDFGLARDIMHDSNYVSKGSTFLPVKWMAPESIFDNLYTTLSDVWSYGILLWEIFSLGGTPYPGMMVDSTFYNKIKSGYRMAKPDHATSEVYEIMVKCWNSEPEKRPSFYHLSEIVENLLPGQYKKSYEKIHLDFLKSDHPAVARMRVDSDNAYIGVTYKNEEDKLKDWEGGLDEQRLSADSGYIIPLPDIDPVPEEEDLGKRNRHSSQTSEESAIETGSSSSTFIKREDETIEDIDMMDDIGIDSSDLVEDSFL
Chain of Platelet-derived growth factor receptor beta (P09619 whole entry, the tested form may be a part): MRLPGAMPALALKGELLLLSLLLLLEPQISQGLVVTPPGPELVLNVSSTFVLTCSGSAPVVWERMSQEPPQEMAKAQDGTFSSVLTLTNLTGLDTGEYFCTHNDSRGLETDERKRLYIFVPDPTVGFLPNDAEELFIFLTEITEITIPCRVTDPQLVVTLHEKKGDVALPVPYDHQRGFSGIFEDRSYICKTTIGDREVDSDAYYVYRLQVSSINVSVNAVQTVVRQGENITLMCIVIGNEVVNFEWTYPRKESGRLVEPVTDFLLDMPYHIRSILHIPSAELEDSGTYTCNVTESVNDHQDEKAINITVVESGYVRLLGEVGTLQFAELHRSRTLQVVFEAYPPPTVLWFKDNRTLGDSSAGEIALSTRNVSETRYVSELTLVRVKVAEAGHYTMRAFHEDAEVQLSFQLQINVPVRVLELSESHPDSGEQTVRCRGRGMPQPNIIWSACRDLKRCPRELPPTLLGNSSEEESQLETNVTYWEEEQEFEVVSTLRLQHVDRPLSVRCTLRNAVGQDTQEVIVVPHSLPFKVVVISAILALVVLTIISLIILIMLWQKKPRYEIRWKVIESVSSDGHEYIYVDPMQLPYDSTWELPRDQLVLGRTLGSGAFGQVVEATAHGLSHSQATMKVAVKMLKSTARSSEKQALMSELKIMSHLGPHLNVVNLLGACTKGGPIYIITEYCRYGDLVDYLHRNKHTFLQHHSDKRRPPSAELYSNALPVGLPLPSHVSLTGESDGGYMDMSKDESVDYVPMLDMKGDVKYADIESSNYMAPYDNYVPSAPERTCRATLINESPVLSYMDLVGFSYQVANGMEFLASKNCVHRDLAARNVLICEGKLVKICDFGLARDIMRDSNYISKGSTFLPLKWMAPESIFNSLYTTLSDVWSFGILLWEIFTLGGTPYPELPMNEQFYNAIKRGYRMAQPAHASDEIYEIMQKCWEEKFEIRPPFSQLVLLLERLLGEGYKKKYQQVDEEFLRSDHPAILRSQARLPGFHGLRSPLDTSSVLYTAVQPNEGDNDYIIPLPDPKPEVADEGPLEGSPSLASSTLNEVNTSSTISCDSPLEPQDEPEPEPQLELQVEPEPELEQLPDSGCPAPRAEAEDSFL

Regarding `CCC(=O)NCc1ccc(C(=O)Nc2ccc(C)c(Nc3nccc(-c4cccnc4)n3)c2)cc1`, the GI50 was 14 nM in data set [1], 201 nM in data set [2], greater than 10000 nM in data set [4] and 6220 nM in data set [5]. For the same molecule, the GI50 at 72 h in data set [3] is greater than 10000 nM.

In the case of `C=CS(=O)(=O)NCc1ccc(C(=O)Nc2ccc(C)c(Nc3nccc(-c4cccnc4)n3)c2)cc1`, the GI50 stood at 13 nM in data set [1], 48 nM in data set [2], 1560 nM in data set [4] and 580 nM in data set [5]. This molecule gave a GI50 at 72 h in data set [3] of 7710 nM.

Turning to `Cc1ccc(NC(=O)c2ccc(CN(CCN3CCCC3)C(=O)c3cccnc3)cc2)cc1Nc1nccc(-c2cccnc2)n1`, the GI50 in data set [1] was 39 nM; in data set [2], 934 nM; in data set [4], greater than 10000 nM; in data set [5], greater than 10000 nM. Besides, the GI50 at 72 h in data set [3] was greater than 10000 nM.

As for `C=CC(=O)N(CCC(C)C)Cc1ccc(C(=O)Nc2ccc(C)c(Nc3nccc(-c4cccnc4)n3)c2)cc1`, the GI50 in data set [1] was 19 nM; in data set [2] it was 230 nM; in data set [4] it was 5740 nM; in data set [5] it was 3940 nM. Moreover, the GI50 at 72 h in data set [3] was determined as 5620 nM.

For `Cc1ccc(NC(=O)c2ccc(CN(CCN(C)C)C(=O)CN(C)C)cc2)cc1Nc1nccc(-c2cccnc2)n1`, the GI50 in data set [1] was 120 nM; in data set [2] it was 9200 nM; in data set [4] it was greater than 10000 nM; in data set [5], greater than 10000 nM. This molecule came in with a GI50 at 72 h in data set [3] greater than 10000 nM.

Turning to `Cc1ccc(NC(=O)c2ccc(CN(CCO)C(=O)CN(C)C)cc2)cc1Nc1nccc(-c2cccnc2)n1`, the GI50 in data set [1] is 363 nM; in data set [2], 3880 nM; in data set [4], greater than 10000 nM; in data set [5], greater than 10000 nM. In data set [3], the GI50 at 72 h was greater than 10000 nM.

Take `Cc1ccc(NC(=O)c2ccc(NC(=O)c3cccnc3)cc2)cc1Nc1nccc(-c2cccnc2)n1`: the GI50 in data set [1] is 13 nM; in data set [2] it was 583 nM; in data set [4] it was 882 nM; in data set [5] it was 426 nM. Moreover, the GI50 at 72 h in data set [3] worked out at 1700 nM.

For the molecule `CCCC(=O)N(CCN(C)C)Cc1ccc(C(=O)Nc2ccc(C)c(Nc3nccc(-c4cccnc4)n3)c2)cc1`, the GI50 was found to be 25 nM in data set [1], 90 nM in data set [2], 4760 nM in data set [4] and 5750 nM in data set [5]. In data set [3], this molecule had a GI50 at 72 h greater than 10000 nM.

Turning to `C/C=C/C(=O)N(CCN(C)C)Cc1ccc(C(=O)Nc2ccc(C)c(Nc3nccc(-c4cccnc4)n3)c2)cc1`, the GI50 in data set [1] is 54 nM; in data set [2] it was 219 nM; in data set [4], 8540 nM; in data set [5], greater than 10000 nM. The molecule also had a GI50 at 72 h in data set [3] greater than 10000 nM.

On to `CCC(=O)NCc1cccc(C(=O)Nc2ccc(C)c(Nc3nccc(-c4cccnc4)n3)c2)c1`, for which the GI50 came to 15 nM in data set [1], 221 nM in data set [2], 3220 nM in data set [4] and 2920 nM in data set [5]. In data set [3], the GI50 at 72 h is 4750 nM.

For `Cc1ccc(NC(=O)c2ccc(CN(CCO)C(=O)c3cccnc3)cc2)cc1Nc1nccc(-c2cccnc2)n1`, the GI50 is 353 nM in data set [1], 3020 nM in data set [2], greater than 10000 nM in data set [4] and greater than 10000 nM in data set [5]. The GI50 at 72 h in data set [3] was greater than 10000 nM.

On to `C=CC(=O)NCc1cccc(C(=O)Nc2ccc(C)c(Nc3nccc(-c4cccnc4)n3)c2)c1`, for which the GI50 was 160 nM in data set [1], 244 nM in data set [2], greater than 10000 nM in data set [4] and 4750 nM in data set [5]. The 50% growth inhibitory concentration (GI50) at 72 h in data set [3] is greater than 10000 nM.

On to `Cc1ccc(NC(=O)c2ccc(CN(CCN(C)C)C(=O)c3ccno3)cc2)cc1Nc1nccc(-c2cccnc2)n1`, for which the concentration for 50% growth inhibition (GI50) in data set [1] was 166 nM; in data set [2] it was 787 nM; in data set [4], greater than 10000 nM; in data set [5], greater than 10000 nM. In data set [3], the GI50 at 72 h is greater than 10000 nM.

For the molecule `Cc1ccc(NC(=O)c2ccc(CN(CCN(C)C)C(=O)c3cccs3)cc2)cc1Nc1nccc(-c2cccnc2)n1`, the GI50 is 56 nM in data set [1], 207 nM in data set [2], greater than 10000 nM in data set [4] and greater than 10000 nM in data set [5]. In data set [3], this molecule displayed a GI50 at 72 h greater than 10000 nM.

As to `CCC(=O)N(CCN(C)C)Cc1ccc(C(=O)Nc2ccc(C)c(Nc3nccc(-c4cccnc4)n3)c2)cc1`, the GI50 is 36 nM in data set [1], 504 nM in data set [2], greater than 10000 nM in data set [4] and greater than 10000 nM in data set [5]. Moreover, in data set [3], the GI50 at 72 h is greater than 10000 nM. For the same molecule, in the data set filed under Homo sapiens, the RatioGI50 turned out to be 14.

`Cc1ccc(NC(=O)c2ccc(CN(CCN(C)C)C(=O)C3CC3)cc2)cc1Nc1nccc(-c2cccnc2)n1`: the GI50 in data set [1] was 112 nM; in data set [2] it was 437 nM; in data set [4], greater than 10000 nM; in data set [5], greater than 10000 nM. Further, in data set [3], the GI50 at 72 h is greater than 10000 nM.

`Cc1ccc(NC(=O)c2ccc(CN(CCN(C)C)C(=O)C(C)(C)C)cc2)cc1Nc1nccc(-c2cccnc2)n1`: the GI50 in data set [1] was 17 nM; in data set [2], 61 nM; in data set [4], 5480 nM; in data set [5], 2530 nM. In data set [3], this molecule had a GI50 at 72 h greater than 10000 nM.

In the case of `CCN(CC)CCN(Cc1ccc(C(=O)Nc2ccc(C)c(Nc3nccc(-c4cccnc4)n3)c2)cc1)C(=O)c1cccnc1`, the GI50 was 33 nM in data set [1], 699 nM in data set [2], greater than 10000 nM in data set [4] and greater than 10000 nM in data set [5]. Moreover, the GI50 at 72 h in data set [3] is greater than 10000 nM.

With `C=CC(=O)N(CCN(CC)CC)Cc1ccc(C(=O)Nc2ccc(C)c(Nc3nccc(-c4cccnc4)n3)c2)cc1`, the GI50 in data set [1] was 344 nM; in data set [2] it was 1100 nM; in data set [4], 4550 nM; in data set [5] it was 5140 nM. In data set [3], this molecule had a GI50 at 72 h of 5450 nM.

For the molecule `C=CC(=O)Nc1cccc(C(=O)Nc2ccc(C)c(Nc3nccc(-c4cccnc4)n3)c2)c1`, the GI50 was determined as 8 nM in data set [1], 173 nM in data set [2], 1570 nM in data set [4] and 1530 nM in data set [5]. The molecule further gave a GI50 at 72 h in data set [3] of 2480 nM.

Regarding `C=CC(=O)NCc1ccc(C(=O)Nc2ccc(C)c(Nc3nccc(-c4cccnc4)n3)c2)cc1`, the GI50 in data set [2] is 155 nM; in data set [5], greater than 10000 nM. Further, the GI50 at 72 h in data set [3] is greater than 10000 nM.

Turning to `Cc1ccc(NC(=O)c2ccc(CN(CCN(C)C)C(=O)C(C)C)cc2)cc1Nc1nccc(-c2cccnc2)n1`, the GI50 in data set [1] came out at 39 nM; in data set [2] it was 123 nM; in data set [4], 8640 nM; in data set [5], 6110 nM. The GI50 at 72 h in data set [3] was greater than 10000 nM.

On to `Cc1ccc(NC(=O)c2ccc(CNC(=O)c3cccnc3)c(C(F)(F)F)c2)cc1Nc1nccc(-c2cccnc2)n1`, for which the GI50 in data set [1] came out at 5 nM; in data set [2] it was 82 nM; in data set [4], 3410 nM; in data set [5], 66 nM. The molecule further displayed a GI50 at 72 h in data set [3] of 8330 nM.

For the molecule `C=CC(=O)Nc1cc(C(=O)Nc2ccc(C)c(Nc3nccc(-c4cccnc4)n3)c2)cc(C(F)(F)F)c1`, the GI50 in data set [1] came out at 13 nM; in data set [2], 98 nM; in data set [4], 3340 nM; in data set [5], 250 nM. Further, the GI50 at 72 h in data set [3] stood at 5460 nM.

On to `C=CC(=O)NCc1ccc(C(=O)Nc2ccc(C)c(Nc3nccc(-c4cccnc4)n3)c2)cc1C(F)(F)F`, for which the GI50 in data set [1] is 59 nM; in data set [2], 161 nM; in data set [4], greater than 10000 nM; in data set [5] it was 300 nM. For the same molecule, the GI50 at 72 h in data set [3] was greater than 10000 nM.

As to `CCC(=O)Nc1cc(C(=O)Nc2ccc(C)c(Nc3nccc(-c4cccnc4)n3)c2)cc(C(F)(F)F)c1`, the GI50 in data set [1] is 39 nM; in data set [2] it was 231 nM; in data set [4], greater than 10000 nM; in data set [5] it was 104 nM. In data set [3], this molecule gave a GI50 at 72 h greater than 10000 nM.

`C=CC(=O)Nc1ccc(C(=O)Nc2ccc(C)c(Nc3nccc(-c4cccnc4)n3)c2)cc1`: the GI50 is 757 nM in data set [2], 2030 nM in data set [4] and 2940 nM in data set [5]. Further, the GI50 at 72 h in data set [3] is 5600 nM.

For the molecule `CCC(=O)Nc1ccc(C(=O)Nc2ccc(C)c(Nc3nccc(-c4cccnc4)n3)c2)cc1`, the GI50 was 12 nM in data set [1], 888 nM in data set [2], 6270 nM in data set [4] and 4940 nM in data set [5]. Also, in data set [3], the GI50 at 72 h is greater than 10000 nM.

Consider `Cc1ccc(NC(=O)c2ccc(CNCCN(C)C)cc2)cc1Nc1nccc(-c2cccnc2)n1`, for which the GI50 in data set [1] turned out to be 24 nM; in data set [2], 125 nM; in data set [4], 4880 nM; in data set [5] it was 5000 nM. In addition, the concentration for 50% growth inhibition (GI50) at 72 h in data set [3] is greater than 10000 nM.

On to `Cc1ccc(C(=O)N(CCN(C)C)Cc2ccc(C(=O)Nc3ccc(C)c(Nc4nccc(-c5cccnc5)n4)c3)cc2)cc1`, for which the GI50 is 100 nM in data set [1], 240 nM in data set [2], greater than 10000 nM in data set [4] and greater than 10000 nM in data set [5]. In data set [3], this molecule returned a GI50 at 72 h greater than 10000 nM.

In the case of `Cc1ccc(NC(=O)c2ccc(CNC(=O)c3cccnc3)cc2)cc1Nc1nccc(-c2cccnc2)n1`, the GI50 in data set [1] was 14 nM; in data set [2], 341 nM; in data set [4], 348 nM; in data set [5] it was 216 nM. This molecule yielded a GI50 at 72 h in data set [3] of 1120 nM.

Consider `C=CC(=O)N(CCN(C)C)Cc1ccc(C(=O)Nc2ccc(C)c(Nc3nccc(-c4cccnc4)n3)c2)cc1`, for which the GI50 is 11 nM in data set [1], 350 nM in data set [2], greater than 10000 nM in data set [4] and greater than 10000 nM in data set [5]. The molecule also gave a GI50 at 72 h in data set [3] greater than 10000 nM. The RatioGI50 in the data set filed under Homo sapiens was greater than 30.
